Where a SMILES comes first, the peptide text is derived from it. [ ]: non-standard residue; d: D form. The star is where a group is joined. Cbz = O=C(OCc1ccccc1)*; Ac3c = NC1(C(=O)O)CC1
Key:
[1] = Cytotoxicity against human U2OS cells assessed as reduction in cell viability incubated for 72 hrs by MTT assay; assay type: cell-based
How it was run: (§1)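 Cells seeded at 5 × 10^4 cells per mL and grown 48 h (LLC-MK2 in RPMI; U2OS in high glucose DMEM). MTT 2.0 mg/mL added for 4 h, formazan dissolved in DMSO, read at 570 nm. CC50 from percent reduction versus untreated control.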

[2] = Selectivity index, ratio of CC50 for monkey LLC-MK2 cells assessed as reduction in cell viability incubated for 72 hrs by MTT assay to EC50 for Trypanosoma cruzi Tulahuen LacZ intracellular amastigote form infected in monkey LLC-MK2 cells incubated for 72 hrs by chlorophenol red beta-D-galactopyranoside substrate based spectrophotometric assay; assay type: toxicity; conditions: read-out: Ratio CC50/EC50
Trypanosoma cruzi [3] = experiment: Trypanocidal activity against Trypanosoma cruzi Tulahuen LacZ intracellular amastigote form infected in monkey LLC-MK2 cells incubated for 72 hrs by chlorophenol red beta-D-galactopyranoside substrate based spectrophotometric assay; assay type: functional, organism-based; conditions: LLC-MK2, 72 h
How it was run: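 LLC-MK2 at 5 × 10^4 cells per mL infected with Tulahuen LacZ trypomastigotes at 5 × 10^5 per mL, 24 h at 37 °C, 5% CO2. Extracellular parasites washed off. Compounds 1.95–250 µM (DMSO) added for 72 h. […] Benznidazole as positive control, DMSO as negative.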

Trypanosoma cruzi [4] = experiment: Trypanocidal activity against Trypanosoma cruzi Y intracellular amastigote form infected in human U2OS cells
[5] = Cytotoxicity against monkey LLC-MK2 cells assessed as reduction in cell viability incubated for 72 hrs by MTT assay; assay type: cell-based, Macaca mulatta; conditions: rhesus monkey; how it was run: as §1
[6] = Selectivity index, ratio of CC50 for human U2OS cells assessed as reduction in cell viability incubated for 72 hrs by MTT assay to EC50 for Trypanosoma cruzi […]; assay type: toxicity, cell-based; conditions: read-out: Ratio CC50/EC50
[7] = L-Cysteine reactivity in pH 7.4 phosphate buffer assessed as decay constant; assay type: physicochemical
How it was run: (§2)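 HPLC reactivity at 37 °C in 0.05 M phosphate pH 7.4 with 1.0 mM EDTA and 5% acetonitrile, thiol glutathione or cysteine. Inhibitor solution 2.5 mM (stock). Aliquots injected over time on a 5–100% acetonitrile/water gradient with PDA detection 210–400 nm. Half-life and K from a one-phase decay fit, pseudo-first-order. Thiol-free control run for stability. Halved-concentration runs also reported.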

Cruzipain = Cruzipain (Trypanosoma cruzi, UniProt P25779); experiment: Covalent inhibition of Trypanosoma cruzi cruzipain using Z-Phe-Arg-7-amidomethylcoumarin as substrate measured after 5 mins by fluorometric analysis
Cruzipain, sequence (P25779 whole entry, the tested form may be a part): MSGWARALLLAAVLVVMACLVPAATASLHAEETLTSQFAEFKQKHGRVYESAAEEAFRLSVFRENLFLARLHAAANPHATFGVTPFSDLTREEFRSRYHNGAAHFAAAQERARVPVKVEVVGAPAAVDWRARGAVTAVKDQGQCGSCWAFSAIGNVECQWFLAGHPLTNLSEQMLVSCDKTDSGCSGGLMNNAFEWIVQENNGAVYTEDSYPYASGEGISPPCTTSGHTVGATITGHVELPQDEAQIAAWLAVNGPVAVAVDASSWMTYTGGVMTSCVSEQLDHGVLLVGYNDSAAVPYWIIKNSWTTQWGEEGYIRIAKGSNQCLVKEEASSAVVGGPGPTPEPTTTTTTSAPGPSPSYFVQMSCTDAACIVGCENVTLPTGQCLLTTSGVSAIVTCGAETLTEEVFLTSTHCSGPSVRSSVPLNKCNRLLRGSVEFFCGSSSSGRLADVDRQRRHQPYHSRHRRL
How it was run: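 Recombinant cruzain catalytic domain (no C-terminal extension), 0.15 nM, activated 20 min in 100 mM acetate pH 5.5, 300 mM NaCl, 5 mM DTT, then 2 min with inhibitor. Assay buffer adds 5% DMSO and 0.01% Triton X-100. Z-FR-AMC hydrolysis read at 355/460 nm, 37 °C, over 5 min. Wells checked for precipitation and background fluorescence.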

[8] = L-Cysteine reactivity in pH 7.4 phosphate buffer assessed as half life at 2.5 mM by HPLC analysis; assay type: physicochemical; conditions: phosphate buffer with L-cysteine; how it was run: as §2
[9] = Glutathione reactivity in pH 7.4 phosphate buffer assessed as half life at 2.5 mM by HPLC analysis; assay type: physicochemical; conditions: phosphate buffer with glutathione; how it was run: as §2
Trypanosoma cruzi [10] = experiment: Trypanocidal activity against Trypanosoma cruzi […] relative to benznidazole; assay type: functional
[11] = Glutathione reactivity in pH 7.4 phosphate buffer assessed as decay constant; assay type: physicochemical; how it was run: as §2
[12] = Glutathione reactivity in pH 7.4 phosphate buffer assessed decay constant at 1.25 mM; assay type: physicochemical; conditions: pH 7.4, 1250 µM; how it was run: as §2
[13] = L-Cysteine reactivity in pH 7.4 phosphate buffer assessed as decay constant at 1.25 mM; assay type: physicochemical; conditions: pH 7.4, 1250 µM; how it was run: as §2

Structure (SMILES)	CC50 at 72 h [1] [µM]	EC50 (Trypanosoma cruzi [3]) [µM]	EC50 (Trypanosoma cruzi [4]) [µM]	CC50 at 72 h [5] [µM]	selectivity ratio at 72 h [6]	further results
O=C(N[C@@H](Cc1ccccc1)C(=O)Nc1cnoc1)OCc1ccccc1	> 100	25.8	5.1	> 100	> 19.6	selectivity ratio at 72 h [2]: > 3.9
CCN(CC)C(=O)/C=C/C1(NC(=O)[C@H](Cc2ccccc2)NC(=O)OCc2ccccc2)CC1	–	> 100	–	> 100	–	–
N#CCNC(=O)[C@H](Cc1ccccc1)NC(=O)OCc1ccccc1	> 100	> 100	3.6	> 100	> 27.8	selectivity ratio at 72 h [2]: 1.1
CCOC(=O)/C=C/C1(NC(=O)[C@H](Cc2ccccc2)NC(=O)OCc2ccccc2)CC1	–	79.6	–	> 100	–	selectivity ratio at 72 h [2]: > 1.2
N#CC1(NC(=O)[C@H](Cc2ccccc2)NC(=O)c2ccccc2)CC1	–	> 100	–	–	–	K [7]: 0.436 10^-2/min
CN(C#N)N(C)C(=O)[C@H](Cc1ccccc1)NC(=O)OCc1ccccc1	10.2	21.7	3.2	42	3.2	selectivity ratio at 72 h [2]: 1.9
CON(C)C(=O)CNC(=O)[C@H](Cc1ccccc1)NC(=O)OCc1ccccc1	–	> 100	–	> 100	–	Ki (Cruzipain): 100 µM
Cc1coc(NC(=O)[C@H](Cc2ccccc2)NC(=O)OCc2ccccc2)n1	–	> 100	–	> 100	–	–
N#CC1(NC(=O)[C@H](Cc2ccccc2)NC(=O)OCc2ccccc2)CC1	6	> 100	1	> 100	4.4	–
O=CC1(NC(=O)[C@H](Cc2ccccc2)NC(=O)OCc2ccccc2)CC1 (Cbz-Phe-[Ac3c]-aldehyde)	3	> 100	0.1	> 100	58.4	half-life at 2500 µM [8]: 22.2 min; half-life at 2500 µM [9]: 40 min; fold change (FC) (Trypanosoma cruzi [10]): 10; K [11]: 1.73 10^-2/min; K [7]: 3.12 10^-2/min
CC(C)C[C@H](NC(=O)c1cc(C(C)(C)C)nn1C)C(=O)N(C)N(C)C#N	–	8.4	8.4	–	–	K [12]: 1.01 10^-2/min; K [13]: 3.15 10^-2/min
CNC(=O)/C=C/C1(NC(=O)[C@H](Cc2ccccc2)NC(=O)OCc2ccccc2)CC1	> 100	–	12.1	–	> 8.2	–
N#CCNC(=O)[C@H](Cc1ccccc1)NC(=O)c1ccccc1	–	> 100	–	–	–	K [7]: 9.33 10^-2/min
O=C(N[C@@H](Cc1ccccc1)C(=O)NC/C=N/O)OCc1ccccc1	> 100	–	> 100	–	–	Ki (Cruzipain): 10 µM
COC(=O)C1=C(C#N)NC(C)=C(C(=O)OC(C)C)C1c1cccc([N+](=O)[O-])c1 (configuration not stated) [NILVADIPINE]	–	–	–	–	–	half-life at 2500 µM [9]: > 5000 min; K [7]: 1.41 10^-2/min
O=C(N[C@@H](Cc1ccccc1)C(=O)Nc1cnoc1)c1ccccc1	> 100	–	6	–	> 16.6	Ki (Cruzipain): 20 µM
O=C(N[C@@H](Cc1c[nH]c2ccccc12)C(=O)Nc1cnoc1)c1ccccc1	> 100	–	22.4	–	> 8.2	Ki (Cruzipain): 10 µM

Source: ChEMBL document CHEMBL4699421 (RSC Med Chem, 2020)
